According to ChEMBL document CHEMBL4024790 (J Med Chem, 2018):
The source made the active and inactive calls. The calls are words filed in the database; no cut-off is given here.

Legend:
[1] = Terminal half life in beagle dog at 0.3 mg/kg, iv by LC-MS/MS analysis; assay type: ADME, organism-based, Canis lupus familiaris; conditions: in vivo, read-out: beta t1/2 (converted)
Outline: (§1)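 Single iv dose to male Wistar-Han rats (1 mg/kg) or dogs (0.3 mg/kg), given as a solution in 20% (w/v) SBECD with HCl. Dose volume 1 mL/kg in rats and 0.4 mL/kg in dogs. Blood taken by carotid artery cannula from 2 min to 24 h into K2EDTA (rat) or K3EDTA (dog) tubes. Plasma analysed by LC-MS/MS with positive electrospray after acetonitrile precipitation with internal standard.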

Rattus norvegicus [2] = species on record: Rattus norvegicus
[3] = Cmax in Wistar Han rat at 5 mg/kg, po administered via gavage by LC-MS/MS analysis; assay type: ADME, organism-based; set-up: dose 5 mg/kg, route oral; conditions: in vivo
[4] = Cmax in beagle dog at 0.3 mg/kg, iv by LC-MS/MS analysis; assay type: ADME, organism-based, Canis lupus familiaris; set-up: dose 0.3 mg/kg, route intravenous; conditions: in vivo
Outline: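 Male Wistar-Han rats given single 1 mg/kg IV; beagle dogs 0.3 mg/kg IV; solution in 20% (w/v) sulfobutyl ether β-cyclodextrin with hydrochloric acid, 1 mL/kg (rat) or 0.4 mL/kg (dog). Blood via carotid artery cannula between 2 min and 24 h into EDTA tubes; plasma analysed by LC-MS/MS with positive electrospray.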

[5] = Ratio of unbound brain concentration to unbound plasma concentration in iv or sc dosed Wistar Han rat; assay type: ADME, organism-based; conditions: brain and plasma, read-out: K(p,uu,brain)
Outline: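 Compound given sc to mice, iv and/or sc to rats, po to dogs and sc to monkeys; sc doses as a solution in 20% SBE-BCD + 2 molar equiv 1N HCl. Plasma, whole brain and CSF taken at matched times from 2 min to 24 h and quantified by LC-MS/MS. Fraction unbound in plasma and brain homogenate (diluted 4-fold, dilution factor 5 applied) by 6 h equilibrium dialysis against phosphate buffer at 37°C.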

Mus musculus [6] = species on record: Mus musculus; assay: Increase in cGMP level in CD-1 mouse brain hippocampus assessed as unbound brain concentration required to show the effect by immunoassay; assay type: functional
Outline: (§2)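 CD-1 mice dosed SC (solution in 20% SBE-β-CD with 2 molar equivalents 1N HCl, 1 mL/kg); euthanized by focused microwave irradiation of brain; cortex, striatum, hippocampus homogenized in 0.5 N HCl, centrifuged; cyclic nucleotides in supernatant by enzyme immunoassay. Unbound brain exposure from satellite animals; dose-response and time-course data combined with linear model; one-way ANOVA with Fisher's PLSD.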

[7] = Passive permeability in RRCK cells; assay type: ADME, cell-based, Canis lupus familiaris, MDCKII-LE; conditions: dog, MDCK; read-out: permeability
Rattus norvegicus [8] = assay: Reversal of ketamine-induced working memory deficit in Long Evans rat assessed as unbound brain concentration required to show effect at 0.1 mg/kg, sc by radial arm maze assay; assay type: functional, organism-based
Outline: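 Rats trained in a radial arm maze working-memory task, with deficit induced by ketamine. Compound dosed sc; errors compared with vehicle + ketamine. N = 20–23 per group, Hochberg test. Cbu at the tested doses estimated from satellite pharmacokinetic animals.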

[9] = Apparent intrinsic clearance in human liver microsomes; assay type: ADME, microsome; conditions: read-out: CLH(app)
[10] = Plasma clearance in beagle dog at 0.3 mg/kg, iv by LC-MS/MS analysis; assay type: ADME, organism-based, Canis lupus familiaris; outline: as §1
Cytochrome P450 2D6 [11] = molecular target: T1, Cytochrome P450 2D6 (Homo sapiens, UniProt P10635); assay: Time-dependant inhibition of recombinant human CYP2D6; assay type: ADME; conditions: recombinant enzyme
Canis familiaris [12] = species on record: Canis familiaris; assay: Toxicity in dog assessed as effect on vasculature up to 1 month by microscopic method; set-up: species or system Canis lupus familiaris; conditions: in vivo
Mus musculus [13] = assay: In vivo effect on phosphorylated CREB level in CD-1 mouse brain striatum by immunoassay; assay type: functional, organism-based
Mus musculus [14] = species on record: Mus musculus; assay: Increase in cGMP level in CD-1 mouse brain striatum assessed as unbound brain concentration required to show the effect by immunoassay; assay type: functional
Outline: (§3)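 CD-1 mice given compound; brains fixed by focused microwave irradiation, and cortex, striatum and hippocampus dissected and homogenized in 0.5 N HCl, then centrifuged. cGMP in the supernatant measured by enzyme immunoassay. Unbound brain concentration taken from satellite animals. Dose-response and time-course data combined, and a linear Cbu–cGMP model fitted. The Cbu E50 is the projected Cbu giving a 50% rise in cGMP. Statistics by one-way ANOVA with Fisher's PLSD, p<0.05.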

[15] = Oral bioavailability in Wistar Han rat at 5 mg/kg administered via gavage by LC-MS/MS analysis; assay type: ADME, organism-based; conditions: in vivo
Liver = assay: Drug metabolism in rat liver microsomes assessed as 1-(7-methyl-5-(1-methyl-5-(5-(trifluoromethyl)pyridin-2-yl)-1H-pyrazol-4-yl)imidazo[1,5-f][1,2,4]triazin-4-yl)azetidin-3-ol formation at 1 to 50 uM after 1 hr by LC-MS/MS analysis; assay type: ADME, microsome
Outline: (§4)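 Rat, dog or human liver microsomes or hepatocytes (P450 0.35–0.5 µM final) incubated with compound at 1, 10 or 50 µM in 100 mM phosphate buffer with 1 mM NADP regenerating system, 37°C for 1 h; quenched with 4 volumes acetonitrile, centrifuged, supernatant evaporated, reconstituted in 5% aqueous acetonitrile and analysed by reversed-phase LC.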

Cytochrome P450 2D6 [16] = molecular target: T1, Cytochrome P450 2D6; assay: Inhibition of recombinant human CYP2D6; assay type: ADME; conditions: recombinant enzyme
Canis familiaris [17] = assay: Cardiotoxicity in dog up to 15 mg/kg/day, po for 14 days by microscopic method; assay type: toxicity, organism-based, Canis lupus familiaris; conditions: in vivo, 336 h
Mus musculus [18] = species on record: Mus musculus; assay: Increase in cGMP level in CD-1 mouse brain striatum by immunoassay; assay type: functional; outline: as §3
[19] = Drug metabolism in rat hepatocytes assessed as 3-(7-methyl-5-(1-methyl-5-(5-(trifluoromethyl)pyridin-2-yl)-1H-pyrazol-4-yl)imidazo[1,5-f][1,2,4]triazin-4-ylamino)propanoic acid formation at 1 to 50 uM after 1 hr by LC-MS/MS analysis; assay type: ADME, cell-based, Hepatocyte; outline: as §4
Rattus norvegicus [20] = assay: Effect on habituated locomotor activity in Long Evans rat at 0.32 to 3.2 mg/kg, sc; assay type: ADME, organism-based; conditions: in vivo
Outline: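 Rats dosed SC at 0.32, 1.0 and 3.2 mg/kg; conditioned avoidance responding also run in combination with risperidone 0.032 mg/kg.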

Rattus norvegicus [21] = assay: Toxicity in rat assessed as effect on vasculature at 5 to 250 mg/kg/day, po up to 15 days by microscopic method; assay type: organism-based; conditions: in vivo, 360 h
[22] = Drug metabolism in rat hepatocytes assessed as 1-(7-methyl-5-(1-methyl-5-(5-(trifluoromethyl)pyridin-2-yl)-1H-pyrazol-4-yl)imidazo[1,5-f][1,2,4]triazin-4-yl)azetidin-3-ol formation at 1 to 50 uM after 1 hr by LC-MS/MS analysis; assay type: ADME, cell-based, Hepatocyte; outline: as §4
Canis familiaris [23] = species on record: Canis familiaris; assay: Cardiotoxicity in dog up to 1 month by microscopic method; assay type: toxicity, Canis lupus familiaris
[24] = Oral bioavailability in beagle dog at 5 mg/kg administered via gavage by LC-MS/MS analysis; assay type: ADME, organism-based, Canis lupus familiaris; conditions: in vivo
Mus musculus [25] = species on record: Mus musculus; assay: Increase in cGMP level in CD-1 mouse brain cortex assessed per nM of unbound brain concentration by immunoassay; assay type: functional; outline: as §2
[26] = AUC (0 to infinity) in Wistar Han rat at 5 mg/kg, po administered via gavage by LC-MS/MS analysis; assay type: ADME, organism-based; set-up: dose 5 mg/kg, route oral, time infinity; conditions: in vivo

T1 sequence (P10635 whole entry): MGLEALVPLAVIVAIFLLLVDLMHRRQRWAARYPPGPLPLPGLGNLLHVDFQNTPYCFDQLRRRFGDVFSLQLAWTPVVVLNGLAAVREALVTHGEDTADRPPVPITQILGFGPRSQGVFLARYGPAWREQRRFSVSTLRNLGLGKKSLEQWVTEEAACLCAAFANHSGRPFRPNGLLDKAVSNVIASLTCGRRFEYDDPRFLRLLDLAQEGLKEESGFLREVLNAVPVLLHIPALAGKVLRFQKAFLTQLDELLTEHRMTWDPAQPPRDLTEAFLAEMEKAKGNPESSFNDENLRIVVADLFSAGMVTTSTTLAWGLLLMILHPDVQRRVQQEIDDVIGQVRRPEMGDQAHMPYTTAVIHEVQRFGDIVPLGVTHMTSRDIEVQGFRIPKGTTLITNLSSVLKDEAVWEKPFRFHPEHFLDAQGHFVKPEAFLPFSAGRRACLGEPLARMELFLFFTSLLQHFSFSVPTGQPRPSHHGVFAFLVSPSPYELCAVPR

half-life [1]: 5 h
Cmax [3]: 363 ng/mL
Cmax [4]: 293 ng/mL
Kp uu [5]: 0.71
Papp [7]: 26 ×10⁻⁶ cm/s
CLint scaled [9]: 52 mL/min/kg
clearance [10]: 12.3 mL/min/kg
TDI (Cytochrome P450 2D6 [11]): Not Active
bioavailability [15]: 44%
Drug metabolism (Liver): Metabolite_Detected
inhibition (INH) (Cytochrome P450 2D6 [16]): Not Active
Drug metabolism [19]: Metabolite_Detected
Drug metabolism [22]: Metabolite_Detected
bioavailability [24]: 57%
AUC(0-inf) [26]: 312 ng·h/mL
Compound: Cc1nc(-c2cnn(C)c2-c2ccc(C(F)(F)F)cn2)c2c(N3CCC3)ncnn12 [PF-05180999]
fIC50 (Rattus norvegicus [2]): 9 nM
fEC50 (Mus musculus [6]): 116.3 nM
Drug uptake(free) (Rattus norvegicus [8]): 3.1 nM
Activity (Canis familiaris [12]): Non-Toxic
Activity (Mus musculus [13]): inactive
fEC50 (Mus musculus [14]): 98 nM
Activity (Canis familiaris [17]): Non-Toxic
Activity (Mus musculus [18]): Dose-dependent effect
Activity (Rattus norvegicus [20]): Non-Toxic
Activity (Rattus norvegicus [21]): Non-Toxic
Activity (Canis familiaris [23]): Non-Toxic
Activity (Mus musculus [25]): 0.63%
